Neddylation inh: inhibitors of human cullin neddylation; TR-FRET cullin neddylation, biochemical; P61081+Q13564; inhibition, % at 25 µM; 360,000 compounds, 0.58% hits; in the data active means inhibition above about 36%
SR-BI DiI inh: blocks mouse SR-BI lipid uptake from DiI-HDL. ldlA[mSR-BI] CHO cells, DiI-HDL uptake fluorescence, 3 h. inhibition, % at 12.5 µM. 320,000 compounds, 0.96% hits;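 active means mean replicate inhibition of at least 70% and a set share of replicates each scoring 70 or more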;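 further: 0% = median of neutral control wells and 100% = median of positive control wells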
Target sequence (Q61009 whole entry, looked up): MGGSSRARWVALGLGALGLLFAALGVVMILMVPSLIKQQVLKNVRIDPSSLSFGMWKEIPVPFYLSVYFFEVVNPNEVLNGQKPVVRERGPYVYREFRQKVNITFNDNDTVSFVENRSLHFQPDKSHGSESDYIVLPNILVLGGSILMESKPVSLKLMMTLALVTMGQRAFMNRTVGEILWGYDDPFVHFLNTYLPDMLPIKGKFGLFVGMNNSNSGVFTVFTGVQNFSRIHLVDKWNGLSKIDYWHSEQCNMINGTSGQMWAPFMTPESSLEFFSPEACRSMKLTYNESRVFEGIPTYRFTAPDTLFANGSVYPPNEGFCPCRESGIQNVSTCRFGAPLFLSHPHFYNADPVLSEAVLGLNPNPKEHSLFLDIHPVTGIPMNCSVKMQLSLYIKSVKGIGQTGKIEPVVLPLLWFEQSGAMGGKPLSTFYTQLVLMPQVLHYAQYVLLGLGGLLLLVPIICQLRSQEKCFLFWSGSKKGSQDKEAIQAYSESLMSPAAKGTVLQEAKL
SR-BI uptake up: enhances SR-BI lipid uptake from DiI-HDL | activation, % at 12.5 µM | CHO ldlA[mSR-BI] cells, DiI-HDL uptake fluorescence, 3 h; 100 = double the neutral-control signal | 320,000 compounds, 0.096% hits | AID 504775;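 active means mean replicate activation of at least 60% and every replicate at or above 60%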;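 further: 0% = median plate neutral-control signal and 100% = twice that signal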
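System: CHO ldlA[mSR-BI] cells / Medium: HEPES-buffered (25 mM, pH 7.4) F12 plus 0.5% BSA / Probe or stimulus: labelled HDL, 10 µg/mL / Doses: single compound concentration, delivered by pin transfer / Schedule: 3 h, 37 °C / Measured by: DiI fluorescence, bottom read / Measure: cell-associated DiI fluorescence as measure of HDL uptake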
UBC13 polyUb: blocks human UBC13 polyubiquitin chain formation; 330,000 compounds, 0.47% hits; AID 485273; inhibition, % at 20 µM; TR-FRET; in the data active means inhibition above about 45%, passing the limit was not always enough
* hit, by the source's call; i = inactive; ? = inconclusive; · = no result shown. Shown are actives, neighbours in structure and some others; about 1.9% of the full set was active somewhere.

SMILES	Neddylation inh	SR-BI DiI inh	SR-BI uptake up	UBC13 polyUb
C#CCOCCOCCOCCNc1nc(N2CCN(C(=O)[C@H]([C@@H](C)CC)n3cc([C@@H](N)CO)nn3)CC2)nc(N2CCN(C(=O)[C@H](Cc3ccc(O)cc3)n3cc([C@@H](N)CC(C)C)nn3)CC2)n1	-18	5	-5	9
C/C(=N\NC(=O)c1nnn(-c2nonc2N)c1CN1CCCCC1)c1ccccc1O	41*	-3	3	-16
C[C@@H]1CN([C@@H](C)CO)S(=O)(=O)c2ccc(Br)cc2O[C@H]1CN(C)Cc1ccccn1	-1	·	·	·
Cc1cccc(C(=O)OCC(=O)NC(C)CCc2ccccc2)c1 (stereo not given)	-3	1	-1	0
CCCc1ccc(C(O)c2ncc(-c3ccccc3)[nH]2)cc1 (stereo not given)	2	·	·	·
CCOc1cc(C(=O)N2CCC(CC3CC(c4cccc(Br)c4)=NO3)(C(=O)NCC3CCCCC3)CC2)cc(OCC)c1OCC (stereo not given)	-35	74*	-74	-33
CC1=C(/C=C/C(C)=N\NC(=O)c2ccncc2)C(C)(C)CCC1	-8	87*	-87	0
CCOC(=O)N1CCN(C(=O)Cn2nc(C)n3nc(-c4ccc(OC)cc4)cc3c2=O)CC1	·	34	-34	1
Cc1ccccc1NC(=O)NC1(C(=O)NCC2CCCO2)CCCCC1 (stereo not given)	7	·	·	6
CCOC(=O)c1c(NC(=O)c2ccco2)sc2c1CCCC2	·	5	-5	20
CN(C)NC1=CC(=[N+]2CCCC2)CC(C)(C)C1	4	10	-10	4
COc1ccccc1CNC(=O)CCC1N=C2c3ccccc3N=C(SCC(=O)NCC3CCCO3)N2C1=O (stereo not given)	12	16	-16	-2
CC(C)N1C(=O)c2ccccc2NC(=O)C1C(=O)NCc1ccccc1 (stereo not given)	-4	·	·	·
COc1ccc2[nH]c3c(C)c4ccncc4c(C)c3c2c1	42*	30	-30	?
CCOC(=O)[C@H]1[C@H]2COc3ccccc3[C@@H]2N2C(=O)[C@@H](CO)NC(=O)[C@@]12C	-13	10	0	-4
Nc1nc2c(ncn2[C@@H]2O[C@H](CNCc3cnc(N4CCOCC4)nc3)[C@@H](O)[C@H]2O)c(=O)[nH]1	9	·	·	·
C[C@@H]1CN([C@@H](C)CO)C(=O)CCCn2nncc2CO[C@H]1CN(C)C(=O)Nc1ccc(-c2cccs2)cc1	-1	·	·	·
O=C(Nc1nc2c(cc3c4c(cccc42)CC3)s1)c1ccccc1Cl	35	76*	-76	-8
CCOC(=O)c1cccc(NC(=O)/C=C/c2cccc([N+](=O)[O-])c2)c1	-7	73*	-73	4
CC(=O)Nc1cc(-c2ccc(N)nc2)cn2c(-c3cccc(C(F)(F)F)c3)cnc12	19	·	·	·
C/C(=N\Nc1cc(-c2ccccc2)nc(-c2ccccc2)n1)c1ccc(O)c(C)c1	·	94*	-94	-7
Cc1nn2c(N3CCCC3)cc(C(C)C)nc2c1-c1ccccc1	11	74*	-74	18
C[C@H](CO)N1C[C@H](C)[C@@H](CN(C)S(=O)(=O)c2cccc(F)c2)Oc2ncc(Br)cc2C1=O	-6	·	·	·
COc1cc2sc3ccc(-c4ccc(CN5CCOCC5)cc4)cc3c(=O)c2cc1OC	-82	71*	-71	35
O=C(Nc1ccc(N2CCCCCC2)cc1)c1cccc(S(=O)(=O)N2CCOCC2)c1	9	71*	-71	-5
SMILES	Neddylation inh	SR-BI DiI inh	SR-BI uptake up	UBC13 polyUb
COc1ccc(CCNC(=O)c2cccc(NC(=O)CC3SC(N4CCCCC4)=NC3=O)c2)cc1OC (stereo not given)	-1	78*	-78	0
Cc1cccc2sc(NC(=O)c3ccc(Cl)s3)nc12	·	76*	-76	15
CCCOC(=O)c1c(NC(=O)/C=C/c2cnn(C)c2C)sc(C(=O)OC)c1C	·	55	-55	28
Cc1ccc(O)c(CNc2cnc3ccccc3c2)c1	39*	12	-12	17
Cc1cc(/C=N/NC(=O)c2ccc(CN3CCOCC3)cc2)c(C)n1-c1ccccc1	12	72*	-72	1
COCc1cc(C)nc2sc(C(=O)OC)c(N)c12	43*	4	-4	-1
CC(C)CCN1CC(O)=C(c2nc(-c3ccc(Cl)cc3)cs2)C1=N	-6	76*	-76	-15
COc1ccc2[nH]c(C(=O)N/N=C/c3ccc(O)cc3O)cc2c1	48*	99*	-99	32
COc1ccc(OC)c(NC(=O)CCCNC(=O)Cn2cnc3sc(C)c(C)c3c2=O)c1	0	77*	-77	5
O=C(O)c1cc2ccc3cccc4ccc(c1)c2c34	52*	-15	15	3
O=C(NNC1=C(C(=O)C(F)(F)F)CCC1)c1ccc(Br)cc1	-1	105*	-105	-2
CCOC(=O)c1cc(C(=O)Nc2sc3c(c2C#N)CCCC3)nn1C	35	76*	-76	13
O=[N+]([O-])c1cnccc1-n1nnc2ccccc21	-35	·	·	·
C[C@@H]1CN([C@H](C)CO)C(=O)CCCn2nncc2CO[C@H]1CN(C)Cc1cccnc1	5	·	·	·
COc1ccc(/C=C/C(=O)Nc2cc(C(F)(F)F)ccc2Cl)cc1OC	31	68	-68	-10
CCN(C)C1CN(Cc2cn(Cc3ccc(Cl)cc3)nn2)S(=O)(=O)C1 (stereo not given)	3	·	·	·
CCN(CC(=O)Nc1c(F)cccc1F)C(=O)c1ccc(=O)n(C)n1	0	-24	24	·
O=C(c1cnn2c(C(F)(F)F)cc(-c3cccs3)nc12)N1CCCC1	44*	·	·	4
O=C1NCCOC(=O)[C@H](Cc2ccc(F)cc2)C/C=C\C[C@H]1CC(=O)N(CCO)Cc1ccccc1	-1	4	-4	1
CCN(CC)c1ccc(/C=N/NC(=O)c2ccoc2C)c(O)c1	5	100*	-100	-3
COC(=O)C1=C(N)N(c2ccccc2F)C2=C(C(=O)CC(C)(C)C2)C1c1ccc(OC)c(OC)c1 (stereo not given)	3	-4	4	2
O=C(Nc1nc(-c2ccccc2)cs1)c1cccc([N+](=O)[O-])c1	-19	51	-51	2
O=C(NCc1ccco1)c1cccn2c(=O)c3sccc3nc12	55*	-9	9	-6
Oc1ccc(C2Nc3cccc4cccc(c34)N2)c(O)c1	-26	91*	-91	-5
O=C(CCSc1nc2ccccc2s1)N/N=C/c1c(O)ccc2ccccc12	-82	105*	-105	-17
Cc1cc(N/N=C/c2ccc(N(C)C)cc2)nc(NCc2ccccc2)n1	·	81*	-81	38
CCOc1ccccc1Nc1nc(-c2sc(NC(=O)c3ccccc3)nc2C)cs1	·	·	·	69*
COc1ccc2cc(-c3cc(C(=O)OCC(=O)Nc4c(C)n(C)n(-c5ccccc5)c4=O)c4ccccc4n3)ccc2c1	·	76*	-76	·
Cc1ccc([C@H]2C[C@@H](O)[C@H](n3cc(COC(=O)c4ccccc4)nn3)CN2CC2CCCCC2)cc1	-1	·	·	·
